Measurements as given in ChEMBL document CHEMBL1671683, “Activity of linezolid in an in vitro pharmacokinetic-pharmacodynamic model using different dosages and Staphylococcus aureus and Enterococcus faecalis strains with and without a hypermutator phenotype” (Antimicrob Agents Chemother, 2010).

Columns and labels:
Staphylococcus aureus [1] = test: Bactericidal activity against 1 hr peripheral compartment culture samples of Staphylococcus aureus RN4220 MutS2 in two-compartment pharmacokinetic/pharmacodynamic model assessed as effect on bacterial count at 600 mg, bid administered as 0.5 hr infusion; assay type: functional
Outline: (§1)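 Two-compartment hollow-fibre model in cation-adjusted, protein-free MH broth, 37°C. Linezolid given as simulated 0.5-h infusion twice daily. Inoculum grown 18 h, concentrated 50-fold and placed in the peripheral compartment 3 h before t0. Peripheral samples at set times counted by dilution plating. First 10-fold dilution not plated, limiting detection to 2–3 log10 CFU/ml. Δlog CFU/ml taken from t0 count. Duplicates.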

Staphylococcus aureus [2] = test: Bactericidal activity against 48 hrs peripheral compartment culture samples of Staphylococcus aureus RN4220 MutS2 in two-compartment pharmacokinetic/pharmacodynamic model assessed as effect on bacterial count at 600 mg, bid administered as 0.5 hr infusion; assay type: functional
Outline: (§2)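 An 18-h culture concentrated 50-fold was injected into the peripheral compartment 3 h pre-sampling (~10^8 CFU/ml E. faecalis, 10^9 S. aureus). Counts came from dilution plating (detection limit 2–3 log10 CFU/ml), expressed as Δlog CFU/ml from treatment start. Run in duplicate.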

Enterococcus faecalis [3] = test: Bactericidal activity against 12.5 hrs peripheral compartment culture samples of Enterococcus faecalis ATCC 29212 in two-compartment pharmacokinetic/pharmacodynamic model assessed as effect on bacterial count at 200 mg, bid administered as 0.5 hr infusion; assay type: functional; outline: as §2
Enterococcus faecalis [4] = test: Bactericidal activity against 24 hrs peripheral compartment culture samples of Enterococcus faecalis ATCC 29212 in two-compartment pharmacokinetic/pharmacodynamic model assessed as effect on bacterial count at 200 mg, bid administered as 0.5 hr infusion; assay type: functional; outline: as §2
Enterococcus faecalis [5] = test: Bactericidal activity against 48 hrs peripheral compartment culture samples of Enterococcus faecalis ATCC 29212 in two-compartment pharmacokinetic/pharmacodynamic model assessed as effect on bacterial count at 200 mg, bid administered as 0.5 hr infusion; assay type: functional; outline: as §2
Enterococcus faecalis [6] = test: Bactericidal activity against 48 hrs peripheral compartment culture samples of Enterococcus faecalis ATCC 29212 in two-compartment pharmacokinetic/pharmacodynamic model assessed as effect on bacterial count at 600 mg, bid for every 12 hrs administered as 0.5 hrs infusion; assay type: functional; outline: as §2
Enterococcus faecalis [7] = test: Bactericidal activity against 12 hrs peripheral compartment culture samples of Enterococcus faecalis Ef1497 in two-compartment pharmacokinetic/pharmacodynamic model assessed as effect on bacterial count at 800 mg, bid administered as 0.5 hr infusion; assay type: functional; outline: as §2
Enterococcus faecalis [8] = test: Bactericidal activity against 48 hrs peripheral compartment culture samples of Enterococcus faecalis Ef1497 in two-compartment pharmacokinetic/pharmacodynamic model assessed as effect on bacterial count at 800 mg, bid administered as 0.5 hr infusion; assay type: functional; outline: as §2
Enterococcus faecalis [9] = test: Bactericidal activity against 13 hrs peripheral compartment culture samples of Enterococcus faecalis Ef1497 MutM3 in two-compartment pharmacokinetic/pharmacodynamic model assessed as effect on bacterial count at 200 mg, bid administered as 0.5 hr infusion; assay type: functional; outline: as §2
Enterococcus faecalis [10] = test: Bactericidal activity against 14 hrs peripheral compartment culture samples of Enterococcus faecalis Ef1497 MutM3 in two-compartment pharmacokinetic/pharmacodynamic model assessed as effect on bacterial count at 200 mg, bid administered as 0.5 hr infusion; assay type: functional; outline: as §2
Enterococcus faecalis [11] = test: Bactericidal activity against 1 hr peripheral compartment culture samples of Enterococcus faecalis Ef1497 MutM3 in two-compartment pharmacokinetic/pharmacodynamic model assessed as effect on bacterial count at 600 mg, bid administered as 0.5 hr infusion; assay type: functional; outline: as §1
Enterococcus faecalis [12] = test: Bactericidal activity against 48 hrs peripheral compartment culture samples of Enterococcus faecalis Ef1497 MutM3 in two-compartment pharmacokinetic/pharmacodynamic model assessed as effect on bacterial count at 600 mg, bid administered as 0.5 hr infusion; assay type: functional; outline: as §2
[13] = Cmax in two-compartment pharmacokinetic/pharmacodynamic model at 600 mg, bid administered as 0.5 hrs infusion; assay type: ADME, organism-based; set-up: dose 600 mg; details: iv
[14] = Residual concentration at the end of the administration interval in two-compartment pharmacokinetic/pharmacodynamic model at 600 mg, bid administered as 0.5 hrs infusion; assay type: ADME; details: iv, read-out: Drug uptake
[15] = Mean residence time in two-compartment pharmacokinetic/pharmacodynamic model at 200 mg, bid administered as 0.5 hrs infusion; assay type: ADME, organism-based; details: iv
[16] = AUC in two-compartment pharmacokinetic/pharmacodynamic model at 800 mg, bid administered as 0.5 hrs infusion; assay type: ADME; details: iv
[17] = Total clearance in two-compartment pharmacokinetic/pharmacodynamic model at 200 mg, bid administered as 0.5 hrs infusion; assay type: ADME, organism-based; details: iv
[18] = Total clearance in two-compartment pharmacokinetic/pharmacodynamic model at 800 mg, bid administered as 0.5 hrs infusion; assay type: ADME, organism-based; details: iv
[19] = Apparent volume of distribution in two-compartment pharmacokinetic/pharmacodynamic model at 800 mg, bid administered as 0.5 hrs infusion; assay type: ADME, organism-based; details: iv
[20] = Volume of distribution at steady state in two-compartment pharmacokinetic/pharmacodynamic model at 800 mg, bid administered as 0.5 hrs infusion; assay type: ADME, organism-based; details: iv, read-out: Vdss
Staphylococcus aureus [21] = test: Bactericidal activity against 24 hrs peripheral compartment culture samples of Staphylococcus aureus RN4220 in two-compartment pharmacokinetic/pharmacodynamic model assessed as effect on bacterial count at 600 mg, bid administered as 0.5 hr infusion; assay type: functional; outline: as §2
Staphylococcus aureus [22] = test: Bactericidal activity against 0.5 hrs peripheral compartment culture samples of Staphylococcus aureus RN4220 MutS2 in two-compartment pharmacokinetic/pharmacodynamic model assessed as effect on bacterial count at 600 mg, bid administered as 0.5 hr infusion; assay type: functional; outline: as §1
[23] = tested on: Staphylococcus aureus subsp. aureus RN4220; test: T>MIC in Staphylococcus aureus RN4220 MutS2 in two-compartment pharmacokinetic/pharmacodynamic model at 600 mg, bid administered as 0.5 hr infusion for 2 days; assay type: functional
Enterococcus faecalis [24] = test: T>MIC in Enterococcus faecalis Ef1497 in two-compartment pharmacokinetic/pharmacodynamic model at 600 mg, bid administered as 0.5 hr infusion for 2 days; assay type: functional
Enterococcus faecalis [25] = test: ABBC (0 to 24 hrs) in Enterococcus faecalis ATCC 29212 in two-compartment pharmacokinetic/pharmacodynamic model at 200 mg, bid administered as 0.5 hr infusion for 2 days; assay type: functional
Outline: (§3)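 Hollow-fibre two-compartment model in cation-adjusted, protein-free MH broth at 37°C. Human total-plasma linezolid profile simulated as 0.5-h infusion every 12 h for 48 h. Concentrated 18-h culture injected into the peripheral compartment 3 h before first sample, giving about 10^8 (E. faecalis) or 10^9 (S. aureus) CFU/ml. Viable counts by dilution plating over 0–24 h. Area indices calculated versus growth control curve. Duplicate runs.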

Enterococcus faecalis [26] = test: ABBC (0 to 24 hrs) in Enterococcus faecalis Ef1497 in two-compartment pharmacokinetic/pharmacodynamic model at 800 mg, bid administered as 0.5 hr infusion for 2 days; assay type: functional; outline: as §3
[27] = AUC in two-compartment pharmacokinetic/pharmacodynamic model at 600 mg, bid administered as 0.5 hr infusion over 24 hrs; assay type: ADME; set-up: dose 600 mg, time < 24 hr; details: in vivo, iv
[28] = Volume of distribution at steady state in two-compartment pharmacokinetic/pharmacodynamic model bid administered as 0.5 hr infusion over 24 hrs; details: in vivo, iv; read-out: Vdss

## CC(=O)NC[C@H]1CN(c2ccc(N3CCOCC3)c(F)c2)C(=O)O1 [LINEZOLID]
Staphylococcus aureus [1]
  log10CFU/ml: 0.02
Staphylococcus aureus [2]
  log10CFU/ml: 0.74
Enterococcus faecalis [3]
  log10CFU/ml: 0.26
Enterococcus faecalis [4]
  log10CFU/ml: 0.83
Enterococcus faecalis [5]
  log10CFU/ml: 1.23
Enterococcus faecalis [6]
  log10CFU/ml: 0.53
Enterococcus faecalis [7]
  log10CFU/ml: -0.16
Enterococcus faecalis [8]
  log10CFU/ml: -1.16
Enterococcus faecalis [9]
  log10CFU/ml: 0.23
Enterococcus faecalis [10]
  log10CFU/ml: 0.41
Enterococcus faecalis [11]
  log10CFU/ml: -0.01
Enterococcus faecalis [12]
  log10CFU/ml: 0.45
[13]
  Cmax: 13400 ng/mL
[14]
  concentration at 0.5 h: 1170 ng/mL
[15]
  MRT: 8.65 h
[16]
  AUC at 0.5 h: 38200 ng·h/mL
[17]
  clearance: 248 mL/min
[18]
  clearance: 287 mL/min
[19]
  Vd: 124 L
[20]
  Vd: 104 L
Staphylococcus aureus [21]
  log10CFU/ml: -0.17
Staphylococcus aureus [22]
  log10CFU/ml: -0.21
[23]
  fT>MIC: 66.6%
Enterococcus faecalis [24]
  fT>MIC: 69%
Enterococcus faecalis [25]
  ABBC: 5.11 log10CFU/ml.hr
Enterococcus faecalis [26]
  ABBC: 3.6 log10CFU/ml.hr
[27]
  AUC at 24 h: 35400 ng·h/mL
[28]
  Vd: 100 L
